Experimental data collected from several papers.
Each line is one published result; the experiments were not run side by side.
Cell line: MDA-MB-231
Observed: cell growth or viability

Cc1ccc2nc(-c3ccc(Cl)cc3)n(Cc3ccccc3Cl)c2c1 — IC50 (MTT): 74.2 µM
COc1cc2c(cc1O)CCN(Cc1cccc(NC(C)=O)c1)C2 — GI50 (WST-1; 96 h): > 100 µM
CCc1cc(CN2CCc3cc(O)c(OC)cc3C2)cc(CC)c1CC — GI50 (WST-1; 96 h): 26 µM
c1ccc2[nH]c(-c3ccc4c(c3)OCO4)nc2c1 — IC50 (MTT; 48 h): > 100 µM
COc1cccc2c1C(=O)c1c(O)c3c(c(O)c1C2=O)C[C@@](O)(C(=O)CO)C[C@@H]3O[C@H]1C[C@H](N)[C@H](O)[C@H](C)O1 — viability (MTT; 3.125 µM; 24 h): 52.6%
COc1ccc(-c2cn(-c3cc(=O)oc4ccc(Br)cc34)nn2)cc1 — CC50 (imaging; 72 h): 10.7 µM
Cc1ccc2nc(-c3ccc(Cl)c(Cl)c3)[nH]c2c1 — IC50 (MTT; 48 h): 60.2 µM
C[C@]12CC[C@@H]3c4ccc(O)cc4CC[C@H]3[C@@H]1CC[C@@H]2O — EC50 (ATP luminescence; 72 h): 35.8 µM
COc1cc2c(cc1O)CCN(Cc1cccc(OC(C)C)c1)C2 — GI50 (WST-1; 96 h): 86 µM
CC/C(=C(\c1ccccc1)c1ccc(OCCN(C)C)cc1)c1ccccc1 — EC90 (ATP luminescence; 72 h): 33.4 µM
COc1cc2c(cc1OS(N)(=O)=O)CCN(Cc1cccc(C#N)c1)C2 — GI50 (WST-1; 96 h): 4.7 µM
Cc1ccc2nc(-c3ccc([N+](=O)[O-])cc3)n(Cc3ccc(Cl)cc3)c2c1 — IC50 (MTT): 9.02 µM
N#CC(C(=O)Nc1cccc(C(F)(F)F)c1)=C1Sc2nc3ccc(S(=O)(=O)N4CCCC4)cc3nc2S1 — viability (MTT; 3.125 µM; 24 h): 77.1%
COc1cc2c(cc1OS(N)(=O)=O)CCN(Cc1cccc([N+](=O)[O-])c1)C2 — GI50 (WST-1; 96 h): 1.91 µM
C[C@]12CCCN1CC1=NNC(=O)c3cc(F)cc4[nH]c2c1c34 — EC50 (ATP luminescence; 7 days): ~9 µM
O=C1CCCCC1=C1Sc2nc3ccc(S(=O)(=O)N4CCCC4)cc3nc2S1 — viability (MTT; 100 µM; 24 h): 8.2%
CCOc1c(OC)cc(CN2CCc3cc(O)c(OC)cc3C2)cc1OC — GI50 (WST-1; 96 h): 0.3 µM
COc1ccc(-c2nc3ccc(C)cc3[nH]2)cc1OC — IC50 (MTT; 48 h): 52.6 µM
COc1cc2c(cc1OS(N)(=O)=O)CCN(Cc1cccc(NC(C)=O)c1)C2 — GI50 (WST-1; 96 h): > 100 µM
CCc1cc(CN2CCc3cc(OS(N)(=O)=O)c(OC)cc3C2)cc(CC)c1CC — GI50 (WST-1; 96 h): 5.7 µM
C=CCn1c(-c2ccc(OC)c(OC)c2)nc2ccccc21 — IC50 (MTT): 31.2 µM
COc1cc2c(cc1OS(N)(=O)=O)CCN(Cc1cccc(OC(F)(F)F)c1)C2 — GI50 (WST-1; 96 h): 2.29 µM
CCOC(=O)C(C(C)=O)=C1Sc2nc3ccc(S(=O)(=O)N4CCCC4)cc3nc2S1 — viability (MTT; 100 µM; 24 h): 3.7%
COc1cc(OC)c(CN2CCc3cc(OS(N)(=O)=O)c(OC)cc3C2)c(OC)c1 — GI50 (WST-1; 96 h): > 100 µM
CCOc1ccc(-c2nc3ccc(C)cc3[nH]2)cc1 — IC50 (MTT; 48 h): 13.2 µM
COc1cc2c(cc1OS(N)(=O)=O)CCN(Cc1cccc(O)c1)C2 — GI50 (WST-1; 96 h): 41 µM
CCOc1cc(CN2CCc3cc(OS(N)(=O)=O)c(OC)cc3C2)cc(OCC)c1OCC — GI50 (WST-1; 96 h): 4.4 µM
c1ccc2[nH]c(-c3ccncc3)nc2c1 — IC50 (MTT; 48 h): > 100 µM
